A selection: hits, their analogues and other compounds. The true share with any hit is near 1.8%.
CXCR6 block – blocks human CXCR6 beta-arrestin recruitment | O00574 | CHO-K1 PathHunter CXCR6 beta-arrestin, luminescence | inhibition, % at 20 µM | 360,000 compounds, 0.36% hits | AID 602244; in the data active = inhibition above about 34%, passing the limit was not always enough;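 note: antagonist mode with CXCL16 agonist at 10 nM final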
CCR6 antagonist – CCR6 (human) receptor antagonism | AID 493098 | 340,000 compounds, 0.49% hits | inhibition, % at 20 µM | CHO-K1 CCR6 PathHunter beta-arrestin, luminescence, CCL20-stimulated | P51684;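 active = compounds whose inhibition of the agonist-driven luminescence signal at 20 µM reaches about 50%, limit read from the data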;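 note: cells stimulated with CCL20 at 14 nM final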
APJ ag – agonists of human APJ apelin receptor | CHO-K1 APJ PathHunter beta-arrestin, luminescence; 0% DMSO wells, 100% apelin | activation, % at 20 µM | 330,000 compounds, 0.11% hits | AID 2520;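 active = activation more than six SD over the plate average, tested at 20 µM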
Target sequence (P35414 whole entry, looked up): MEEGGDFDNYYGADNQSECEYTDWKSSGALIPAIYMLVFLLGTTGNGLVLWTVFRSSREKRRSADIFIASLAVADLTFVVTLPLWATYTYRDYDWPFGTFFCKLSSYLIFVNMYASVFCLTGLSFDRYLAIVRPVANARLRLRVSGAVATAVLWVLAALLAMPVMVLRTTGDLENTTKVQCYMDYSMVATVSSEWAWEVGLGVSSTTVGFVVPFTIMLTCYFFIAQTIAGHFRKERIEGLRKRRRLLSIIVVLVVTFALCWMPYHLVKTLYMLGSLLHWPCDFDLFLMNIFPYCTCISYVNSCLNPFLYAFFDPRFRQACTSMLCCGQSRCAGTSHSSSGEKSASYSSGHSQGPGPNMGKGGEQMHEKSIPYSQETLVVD
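Incubation: overnight seeding, 90 min compound at 25 °C, 1 h detection; test system: PathHunter CHO-K1 APJ (AGTRL-1) beta-arrestin reporter cells; amount: 1000 cells/well; doses: one dose, 20 µM compound, 1% DMSO; measured by: beta-gal luminescence; measure: agonist-driven arrestin binding to APJ; benchmarks: negative DMSO alone, positive Apelin-13 at 10 nM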
EBI2 antag – blocks human EBI2 receptor beta-arrestin signaling; P32249; AID 651636; inhibition, % at 5 µM; 360,000 compounds, 0.81% hits; EBI2 beta-arrestin recruitment, luminescence, 7a,25-OHC stimulated; in the data active = inhibition above about 38%;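 note: enzyme fragment complementation signal reports receptor beta-arrestin coupling in cells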
APJ antagonist – antagonists of human APJ apelin receptor; CHO-K1 APJ beta-arrestin complementation, luminescence; P35414; 330,000 compounds, 0.32% hits; inhibition, % at 20 µM;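 active = inhibition above about 40% at 20 µM, limit read from the data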;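 note: cells challenged with 10 nM apelin-13 agonist together with compound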
B2AR ag – human beta-2 adrenergic receptor agonism by FAP; Am2.2-beta2AR cells, FAP receptor internalization, flow cytometry; 340,000 compounds, 0.43% hits; P07550; response, % (concentration not given with the values);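 active = response above a set limit, near 3 SD of response in nonfluorescent compounds, cut at about 42% in these data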
EBI2 antag conf – confirmation of human EBI2 receptor antagonists | shares compounds with EBI2 antag | EBI2 beta-arrestin luminescence, 7a,25-OHC antagonism | inhibition, % at 5 µM | 2,400 compounds, 29% hits;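 active = inhibition of at least 50%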
EBI2 ag – EBI2 agonism counter-screen | 2,400 tested, under 10 active | activation, % at 5 µM | EBI2-expressing cells, agonist mode, luminescence, 60 min; 0% vehicle, 100% 7α,25-dihydroxycholesterol control | shares compounds with EBI2 antag;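 active = activation of at least 50%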
bGal counter – inhibits E. coli beta-galactosidase, counter-screen for EBI2 antagonists; shares compounds with EBI2 antag; purified beta-galactosidase, luminescent Galacton Star, 15 min; inhibition, % at 5 µM; 2,400 compounds, 1% hits; AID 652176;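 active = replicate-average signal at least 3 plate SD below neutral wells, shown as high inhibition, flagging enzyme-inhibiting false positives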;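 note: higher means stronger loss of beta-gal luminescence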
Numbers stand for hits; i = inactive; nt = no result shown.

SMILES	CXCR6 block	CCR6 antagonist	APJ ag	EBI2 antag	APJ antagonist	B2AR ag	EBI2 antag conf	EBI2 ag	bGal counter
CCOC(=O)c1cc(-c2ccc(F)cc2)nc2c1c(=O)[nH]c(=O)n2Cc1ccccc1	i	i	i	i	i	i	nt	nt	nt
Cc1cc(N/N=C/c2ccc(O)cc2)c2cccc(C)c2n1	i	i	i	i	i	i	nt	nt	nt
O=C(NC(c1ccc(F)cc1)c1ccc2ccccc2n1)C1CCN(CCOc2ccc(Cl)cc2Cl)CC1 (configuration not stated)	i	nt	nt	63.9	nt	nt	i	i	i
Cc1ccc(OCCNC(=O)c2ccc(C)cc2)cc1	i	i	i	40.1	i	i	i	i	i
COC(=O)c1ccc(Oc2ccc(C(F)(F)F)cn2)cc1	i	i	i	44	i	i	i	i	i
Cc1ccc(/C=C/C(=O)N2CCCC(C)C2)cc1 (configuration not stated)	i	i	i	67.1	i	i	i	i	i
COc1ccc(C(NC(=O)C2CCN(CCOc3ccc(Cl)cc3)CC2)c2cccs2)cc1 (configuration not stated)	i	nt	nt	46.1	nt	nt	i	i	i
COC(=O)C1(C(=O)OC)C/C=C\CCN(S(=O)(=O)c2ccccc2[N+](=O)[O-])CC1	i	nt	nt	i	nt	nt	nt	nt	nt
COc1cc2c(cc1O)C(Cc1ccc(O)cc1)[N+](C)([O-])CC2 (configuration not stated)	i	i	i	i	i	i	nt	nt	nt
COc1ccc(CN2C(=O)CN(S(C)(=O)=O)CC2(C)C(=O)Nc2c(C)cccc2C)cc1OC (configuration not stated)	nt	nt	nt	i	nt	nt	nt	nt	nt
Cc1ccc(/C=C/C(=O)NCc2ccncc2)cc1	i	i	i	64	i	i	i	i	i
COc1ccc(N(CC(=O)Nc2cc(C)ccc2OC)S(=O)(=O)c2c(C)noc2C)cc1	i	i	i	42.5	i	i	i	i	i
Cc1nn(-c2nc3ccccc3s2)c(N)c1-c1ccc(Cl)cc1	i	i	i	54	i	i	53	i	i
O=C(OCc1cn(Cc2ccccc2)nn1)c1ccccc1	i	i	i	i	i	i	nt	nt	nt
COc1ccc(OCCN2CCC(C(=O)NC(c3ccc(F)cc3)c3ccc4ccccc4n3)CC2)cc1 (configuration not stated)	i	nt	nt	52.9	nt	nt	i	i	i
O=C(/C=C/c1ccccc1)N1CCN(c2c(Cl)cccc2[N+](=O)[O-])CC1	i	i	i	95	i	i	91	i	i
O=C(NCc1ccc(Cl)cc1)C1CCN(S(=O)(=O)c2cc([N+](=O)[O-])ccc2Cl)CC1	i	i	i	47	i	i	i	i	i
O=S(=O)(c1cccs1)N1CCN(c2ccc(Cl)cc2)CC1	i	i	i	i	i	i	nt	nt	nt
CC(/C=N/NC(=O)c1ccc(Cn2cc([N+](=O)[O-])cn2)o1)=C\c1ccccc1	i	i	i	i	i	i	nt	nt	nt
C=C(C)c1cccc(C(C)(C)NC(=O)N2CCN(C(=O)OCC)CC2)c1	i	nt	nt	i	nt	nt	nt	nt	nt
COc1ccc(CCN2CC(C(=O)N(C)Cc3ccc(C)o3)CCC2=O)cc1 (configuration not stated)	i	i	i	45.3	i	i	i	i	i
O=C1CC(C(=O)N2CCN(S(=O)(=O)c3cccc(F)c3)CC2)CN1Cc1ccccc1Cl (configuration not stated)	i	i	i	62	i	i	i	i	i
CCOc1ccc(C(=O)NC(=S)N(Cc2ccccc2)Cc2ccccc2)cc1	i	i	nt	i	nt	i	nt	nt	nt
O=S(=O)(Nc1cccc(-c2nnco2)c1)c1ccc(F)cc1F	i	i	i	i	i	i	nt	nt	nt
CC(=O)Nc1cccc(-c2ccnc3c2CC(C)(C(=O)Nc2ccc(Cl)cc2)O3)c1 (configuration not stated)	i	nt	nt	i	nt	nt	nt	nt	nt
SMILES	CXCR6 block	CCR6 antagonist	APJ ag	EBI2 antag	APJ antagonist	B2AR ag	EBI2 antag conf	EBI2 ag	bGal counter
Nc1[nH]c(C(=O)c2ccccc2)c(-c2ccc(Cl)c(F)c2)c1C(=O)NCCc1c[nH]c2ccccc12	i	nt	nt	i	nt	nt	nt	nt	nt
CCOC(=O)C1CCCN(C(=O)/C=C/c2ccc(Cl)cc2)C1 (configuration not stated)	i	i	i	46.5	i	i	i	i	i
Oc1ccccc1N=N/C(=N/Nc1ccccc1O)c1ccccc1	i	i	i	i	i	i	nt	nt	nt
O=c1ccc2c(-c3ccccc3)c3ccc(O)cc3oc-2c1	i	i	i	i	i	i	nt	nt	nt
COc1cccc(C(=O)Nc2ccc(NC(=O)Cc3ccccc3)cc2)c1	i	i	i	66	i	i	i	i	i
O=C(NC(c1ccc(F)cc1)c1ccc2ccccc2n1)C1CCN(CCOc2ccc(F)cc2)CC1 (configuration not stated)	i	nt	nt	i	nt	nt	nt	nt	nt
COc1ccc2c(C)c(C(=O)N3CCN(Cc4ccccc4)CC3)oc2c1	i	i	i	45	i	i	i	i	i
COc1ccc(Cl)cc1NC(=O)c1cccc([N+](=O)[O-])c1O	i	i	nt	i	nt	i	nt	nt	nt
Fc1cccc(NC(=S)NNc2ccccc2)c1	i	i	i	i	i	i	nt	nt	nt
O=[N+]([O-])c1ccc(NN=Cc2cc(Br)ccc2O)nc1	i	67	nt	59	nt	i	i	i	i
Clc1cccc(Nc2nc(-c3ccncc3)cs2)c1	i	i	i	52	i	i	i	i	i
Cc1ccc2[nH]c3c(c2c1)CN(C(=O)CN1c2ccc(F)cc2CCC1C)CC3 (configuration not stated)	i	i	i	46	i	i	i	i	i
CCOC(=O)c1c(C)nc(C)c(C(=O)OCC)c1-c1cccc([N+](=O)[O-])c1	i	nt	nt	58.9	nt	nt	i	i	i
CCCCCCSc1ccc(-c2nc3ccc(C)cn3c2NCCCC)cc1OC	i	nt	nt	63	nt	nt	63	i	i
CC(/C=C\c1ccccc1)=C/C(=O)O	i	i	i	i	i	i	nt	nt	nt

Source: PubChem (several laboratories)
